Laboratory results: ChEMBL document CHEMBL1156690, “Synthesis, anti-HIV-1 integrase, and cytotoxic activities of 4-chloro-N-(4-oxopyrimidin-2-yl)-2-mercaptobenzenesulfonamide derivatives” (Eur J Med Chem, 2008)
Blank lines part the entries; values can stand above or below the compound they belong to.

How the values were obtained:
[1] = biological target: T1, Human immunodeficiency virus type 1 integrase (Human immunodeficiency virus 1, UniProt Q7ZJM1); test: Inhibition of HIV1 integrase strand transfer activity
Method in brief: (§1)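 HIV-1 integrase (200 nM final) preincubated 30 min at 30 °C with inhibitor in buffer (pH 7.2 MOPS, NaCl, HEPES, EDTA, DTT, 10% glycerol, 7.5 mM MnCl₂, 0.1 mg/ml BSA, 2-mercaptoethanol, 10% DMSO). 20 nM 5'-³²P-labeled linear oligonucleotide substrate then added for 1 h. Quenched with formamide loading dye; products resolved on denaturing 20% polyacrylamide/urea gel. IC₅₀ reported for each step.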

[2] = biological target: T1, Human immunodeficiency virus type 1 integrase; test: Inhibition of HIV1 integrase 3' processing activity; method in brief: as §1
SF-268 [3] = test: (§2) Growth inhibition of human SF268 cells; assay type: functional
Method in brief: (§3)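 Run by the US National Cancer Institute in vitro screen against a panel of 53–57 human tumor cell lines. GI₅₀ is defined as the molar concentration inhibiting 50% net cell growth. TGI is the concentration giving total growth inhibition.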

EKVX = test: Growth inhibition of human EKVX cells; assay type: functional; method in brief: as §3
NCI-H522 = test: Growth inhibition of human NCI-H522 cells; assay type: functional; method in brief: as §3
SNB-75 = test: Growth inhibition of human SNB75 cells; assay type: functional; method in brief: as §3
SNB-19 = test: Growth inhibition of human SNB19 cells; assay type: functional; method in brief: as §3
UACC-62 = test: Growth inhibition of human UACC62 cells; assay type: functional; method in brief: as §3
T47D = test: Growth inhibition of human T47D cells; assay type: functional; method in brief: as §3
BT-549 = test: Growth inhibition of human BT549 cells; assay type: functional; method in brief: as §3
HCT-116 = test: Growth inhibition of human HCT116 cells; assay type: functional; method in brief: as §3
SR = test: Growth inhibition of human SR cells; assay type: functional; method in brief: as §3
HOP-62 = test: Growth inhibition of human HOP62 cells; assay type: functional; method in brief: as §3
M14 = test: Growth inhibition of human M14 cells; assay type: functional; method in brief: as §3
KM12 = test: Growth inhibition of human KM12 cells; assay type: functional; method in brief: as §3
SN12C = test: Growth inhibition of human SN12C cells; assay type: functional; method in brief: as §3
NCI-H322M = test: Growth inhibition of human NCI-H322M cells; assay type: functional; method in brief: as §3
LOX IMVI = test: Growth inhibition of human LOX IMVI cells; assay type: functional; method in brief: as §3
HCC 2998 = test: Growth inhibition of human HCC2998 cells; assay type: functional; method in brief: as §3
SK-MEL-5 = test: Growth inhibition of human SK-MEL-5 cells; assay type: functional; method in brief: as §3
A498 = test: Growth inhibition of human A498 cells; assay type: functional; method in brief: as §3
Malme-3M = test: Growth inhibition of human MALME-3M cells; assay type: functional; method in brief: as §3
CCRF-CEM = test: Growth inhibition of human CCRF-CEM cells; assay type: functional; method in brief: as §3
SF-268 [4] = test: as §2; assay type: functional; method in brief: as §3; remark: listed apart in the source
MOLT-4 = test: Growth inhibition of human MOLT4 cells; assay type: functional; method in brief: as §3

T1 sequence (Q7ZJM1 whole entry): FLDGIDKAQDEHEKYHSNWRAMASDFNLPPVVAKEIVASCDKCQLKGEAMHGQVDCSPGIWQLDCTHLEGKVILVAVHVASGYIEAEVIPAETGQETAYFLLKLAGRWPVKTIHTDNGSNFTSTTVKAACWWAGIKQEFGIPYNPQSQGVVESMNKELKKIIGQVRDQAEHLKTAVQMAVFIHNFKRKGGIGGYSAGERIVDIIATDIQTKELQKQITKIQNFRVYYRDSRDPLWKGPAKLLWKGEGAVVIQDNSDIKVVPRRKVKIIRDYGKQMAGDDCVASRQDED

IC50 [1]: > 100 µM | IC50 [2]: > 100 µM
Structure (SMILES): NC(=O)c1cc(S(=O)(=O)Nc2nc3ccccc3c(=O)[nH]2)c(SCc2ccccc2)cc1Cl

GI50 (NCI-H522): 19 µM | IC50 [1]: > 100 µM | IC50 [2]: > 100 µM
Structure (SMILES): Cc1cc(S(=O)(=O)Nc2nc3ccccc3c(=O)n2N)c(S)cc1Cl
GI50 (SF-268 [3]): 7.2 µM | TGI (SF-268 [3]): 40.1 µM | GI50 (EKVX): 14.8 µM | TGI (EKVX): 29.2 µM | TGI (NCI-H522): 50.8 µM | GI50 (SNB-75): 13.3 µM | TGI (SNB-75): 32.7 µM | GI50 (SNB-19): 15.7 µM | TGI (SNB-19): 47.2 µM | GI50 (UACC-62): 19.7 µM | TGI (UACC-62): 49.2 µM

GI50 (T47D): > 100 µM | GI50 (BT-549): > 100 µM | GI50 (HCT-116): > 100 µM | GI50 (NCI-H322M): > 100 µM | GI50 (NCI-H522): > 100 µM | GI50 (HCC 2998): > 100 µM | GI50 (SK-MEL-5): > 100 µM | GI50 (CCRF-CEM): > 100 µM | IC50 [1]: 6 µM | IC50 [2]: 8 µM | GI50 (MOLT-4): > 100 µM
Structure (SMILES): Cc1cc(S(=O)(=O)Nc2nc3cc(-c4ccsc4)sc3c(=O)n2Cc2ccco2)c(S)cc1Cl
GI50 (SR): > 100 µM | GI50 (HOP-62): > 100 µM | GI50 (M14): > 100 µM | GI50 (KM12): > 100 µM | GI50 (SF-268 [3]): > 100 µM | GI50 (SN12C): > 100 µM | GI50 (EKVX): > 100 µM | GI50 (SNB-75): > 100 µM | GI50 (LOX IMVI; Homo sapiens, LOX IMVI): > 100 µM | GI50 (SNB-19): > 100 µM | GI50 (A498): > 100 µM | GI50 (Malme-3M): > 100 µM | GI50 (SF-268 [4]): > 100 µM | GI50 (UACC-62): > 100 µM

IC50 [1]: > 100 µM | IC50 [2]: > 100 µM
Structure (SMILES): Cc1cc(S(=O)(=O)Nc2nc3n[nH]cc3c(=O)n2N)c(S)cc1Cl

IC50 [1]: 36 µM | IC50 [2]: 73 µM
Structure (SMILES): O=C(Nc1ccccc1)c1cc(S(=O)(=O)Nc2nc3ccccc3c(=O)[nH]2)c(SCc2ccccc2)cc1Cl

IC50 [1]: 90 µM | IC50 [2]: > 100 µM
Structure (SMILES): Cc1cc(S(=O)(=O)Nc2nc(=O)c3ccccc3n2C)c(SCc2ccccc2)cc1Cl

GI50 (T47D): > 100 µM | GI50 (BT-549): > 100 µM | GI50 (HCT-116): > 100 µM | GI50 (NCI-H322M): > 100 µM | GI50 (NCI-H522): > 100 µM | GI50 (HCC 2998): > 100 µM | GI50 (SK-MEL-5): > 100 µM | GI50 (CCRF-CEM): > 100 µM | IC50 [1]: 6 µM | IC50 [2]: 9 µM | GI50 (MOLT-4): > 100 µM
Structure (SMILES): Cc1cc(S(=O)(=O)Nc2nc3cc(-c4ccccc4)sc3c(=O)n2Cc2ccccc2)c(S)cc1Cl
GI50 (SR): > 100 µM | GI50 (HOP-62): > 100 µM | GI50 (M14): > 100 µM | GI50 (KM12): > 100 µM | GI50 (SF-268 [3]): > 100 µM | GI50 (SN12C): > 100 µM | GI50 (EKVX): > 100 µM | GI50 (SNB-75): > 100 µM | GI50 (LOX IMVI; Homo sapiens, LOX IMVI): > 100 µM | GI50 (SNB-19): > 100 µM | GI50 (A498): > 100 µM | GI50 (Malme-3M): > 100 µM | GI50 (SF-268 [4]): > 100 µM | GI50 (UACC-62): > 100 µM

GI50 (T47D): 15 µM | GI50 (BT-549): 15.7 µM | IC50 [1]: 42 µM | IC50 [2]: 78 µM | GI50 (MOLT-4): 18.6 µM
Structure (SMILES): Cc1cc(S(=O)(=O)Nc2nc3ccccc3c(=O)n2Cc2ccco2)c(S)cc1Cl
TGI (T47D): 81.4 µM | TGI (BT-549): 51.9 µM | GI50 (SR): 19.5 µM | TGI (SR): 40.7 µM | growth inhibitory concentration (LOX IMVI): 16.1 µM | TGI (LOX IMVI; Homo sapiens, LOX IMVI): 59.3 µM | GI50 (SNB-19): < 0.01 µM | TGI (SNB-19): 88.8 µM | TGI (MOLT-4): 70.6 µM

IC50 [1]: 4.9 µM | IC50 [2]: 4.79 µM
Structure (SMILES): Cc1cc(S(=O)(=O)Nc2nc(N)n[nH]2)c(S)cc1Cl

IC50 [1]: 35 µM | IC50 [2]: 60 µM
Structure (SMILES): Cc1cc(S(=O)(=O)Nc2nc3cc(C(C)(C)C)sc3c(=O)n2N)c(S)cc1Cl

IC50 [1]: 33 µM | IC50 [2]: 47 µM
Structure (SMILES): Cc1cc(S(=O)(=O)Nc2nc3cc(Cl)ccc3c(=O)[nH]2)c(SCc2ccccc2)cc1Cl

GI50 (HCT-116): 19.2 µM | GI50 (NCI-H322M): 19.5 µM | GI50 (SK-MEL-5): 12.5 µM | IC50 [1]: 29 µM | IC50 [2]: 53 µM
Structure (SMILES): Cc1cc(S(=O)(=O)Nc2nc3ccsc3c(=O)n2Cc2ccccc2)c(S)cc1Cl
TGI (HCT-116): 37.7 µM | GI50 (HOP-62): 19.7 µM | TGI (HOP-62): 46.6 µM | GI50 (M14): 19.8 µM | TGI (M14): 49.6 µM | GI50 (KM12): 19.9 µM | TGI (KM12): 48.2 µM | TGI (NCI-H322M): 48.8 µM | TGI (SK-MEL-5): 34.2 µM | GI50 (A498): 14.2 µM | TGI (A498): 49.3 µM | GI50 (Malme-3M): 19.9 µM | TGI (Malme-3M): 56.1 µM | GI50 (UACC-62): 19.5 µM | TGI (UACC-62): 44.4 µM

IC50 [1]: 77 µM | IC50 [2]: > 100 µM
Structure (SMILES): Cc1ccc(NC(=O)c2cc(S(=O)(=O)Nc3nc4ccccc4c(=O)[nH]3)c(SCc3ccccc3)cc2Cl)cc1

IC50 [1]: 39 µM | IC50 [2]: 55 µM
Structure (SMILES): Cc1cc(S(=O)(=O)Nc2nc3sc(C)c(C)c3c(=O)n2N)c(S)cc1Cl
